{"source": "ChEMBL document CHEMBL1240410", "about": "“Cytotoxicity against cholangiocarcinoma cell lines of zerumbone derivatives” (Eur J Med Chem, 2010)", "format_in_all_cases": "functional, cell-based", "key": {"[1]": {"assay": "Cytotoxicity against human KKU100 cells", "summary_of_the_method": "(§1)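 SRB assay: cells seeded at 0.5–1.0 × 10^5 cells/mL and held 24 h at 37 °C. Compounds added in triplicate at final 0.025, 0.16, 0.8, 4 and 20 µg/well, with 0.1% DMSO as solvent control. Exposure was 72 h at 37 °C, plus a 1 h starting-cell plate. Cells fixed with TCA, stained with SRB, OD read at 510 nm. IC50 taken as 50% reduction of control protein increase.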"}, "[2]": {"assay": "Cytotoxicity against human KKU-M139 cells", "summary_of_the_method": "as §1"}, "[3]": {"assay": "Cytotoxicity against human KKU-M156 cells", "summary_of_the_method": "as §1"}, "[4]": {"assay": "Cytotoxicity against human KKU-M213 cells", "summary_of_the_method": "as §1"}, "[5]": {"assay": "Cytotoxicity against human KKU-M214 cells", "summary_of_the_method": "as §1"}, "KKU100": {"test_system": "KKU100", "assay": "Cytotoxicity against human KKU100 cells at 75 uM"}, "KKU-M139": {"test_system": "KKU-M139", "assay": "Cytotoxicity against human KKU-M139 cells at 75 uM"}, "KKU-M156": {"test_system": "KKU-M156", "assay": "Cytotoxicity against human KKU-M156 cells at 75 uM"}, "KKU-M213": {"test_system": "KKU-M213", "assay": "Cytotoxicity against human KKU-M213 cells at 75 uM"}, "KKU-M214": {"test_system": "KKU-M214", "assay": "Cytotoxicity against human KKU-M214 cells at 75 uM"}}, "note": "Activity calls are given as the source filed them. The rule behind the calls is not given here."}
{"smiles": "C/C1=C\\CC(C)(C)C(C#N)CC(=O)/C(C)=C/CC1", "note": "(stereo not given)", "values": [{"measurement": "IC50", "setting": "[1]", "value": 25.7, "unit": "µM"}, {"measurement": "IC50", "setting": "[2]", "value": 55.9, "unit": "µM"}, {"measurement": "IC50", "setting": "[3]", "value": 37.3, "unit": "µM"}, {"measurement": "IC50", "setting": "[4]", "value": 45.1, "unit": "µM"}, {"measurement": "IC50", "setting": "[5]", "value": 54.5, "unit": "µM"}]}
{"smiles": "C/C1=C\\CC(C)(C)/C=C/C(=O)/C(C)=C/CC1", "values": [{"measurement": "Activity", "setting": "KKU100", "value": "inactive"}, {"measurement": "Activity", "setting": "KKU-M139", "value": "inactive"}, {"measurement": "Activity", "setting": "KKU-M156", "value": "inactive"}, {"measurement": "Activity", "setting": "KKU-M213", "value": "inactive"}, {"measurement": "Activity", "setting": "KKU-M214", "value": "inactive"}]}
{"smiles": "C/C1=C\\CC(C)(C)/C=C/C(=O)[C@H](C)[C@H](N(C)C)CC1", "values": [{"measurement": "Activity", "setting": "KKU100", "value": "inactive"}, {"measurement": "Activity", "setting": "KKU-M139", "value": "inactive"}, {"measurement": "Activity", "setting": "KKU-M156", "value": "inactive"}, {"measurement": "Activity", "setting": "KKU-M213", "value": "inactive"}, {"measurement": "Activity", "setting": "KKU-M214", "value": "inactive"}]}
{"smiles": "C/C1=C\\CC(C)(C)C(C#N)CC(=O)[C@H](C)[C@H](N(C)C)CC1", "note": "(stereo not given in full)", "values": [{"measurement": "Activity", "setting": "KKU100", "value": "inactive"}, {"measurement": "Activity", "setting": "KKU-M139", "value": "inactive"}, {"measurement": "Activity", "setting": "KKU-M156", "value": "inactive"}, {"measurement": "Activity", "setting": "KKU-M213", "value": "inactive"}, {"measurement": "Activity", "setting": "KKU-M214", "value": "inactive"}]}
{"smiles": "CCCCN(C(C)=O)[C@@H]1CC/C(C)=C/CC(C)(C)/C=C/C(=O)[C@@H]1C", "values": [{"measurement": "Activity", "setting": "KKU100", "value": "inactive"}, {"measurement": "Activity", "setting": "KKU-M139", "value": "inactive"}, {"measurement": "Activity", "setting": "KKU-M156", "value": "inactive"}, {"measurement": "Activity", "setting": "KKU-M213", "value": "inactive"}, {"measurement": "Activity", "setting": "KKU-M214", "value": "inactive"}]}
{"smiles": "C/C1=C\\CC(C)(C)/C=C/C(=O)[C@H](C)[C@H](N)CC1", "note": "(racemic)", "values": [{"measurement": "IC50", "setting": "[1]", "value": 16.4, "unit": "µM"}, {"measurement": "IC50", "setting": "[2]", "value": 63.3, "unit": "µM"}, {"measurement": "IC50", "setting": "[3]", "value": 69, "unit": "µM"}, {"measurement": "IC50", "setting": "[4]", "value": 51.9, "unit": "µM"}, {"measurement": "IC50", "setting": "[5]", "value": 59.6, "unit": "µM"}]}
{"smiles": "C/C1=C\\CC[C@@]2(C)O[C@H]2CC(C)(C)/C=C/C1=O", "note": "(racemic)", "values": [{"measurement": "IC50", "setting": "[5]", "value": 52.6, "unit": "µM"}, {"measurement": "Activity", "setting": "KKU100", "value": "inactive"}, {"measurement": "Activity", "setting": "KKU-M139", "value": "inactive"}, {"measurement": "Activity", "setting": "KKU-M156", "value": "inactive"}, {"measurement": "Activity", "setting": "KKU-M213", "value": "inactive"}]}
{"smiles": "C[C@H]1C(=O)/C=C/C(C)(C)C[C@@H]2O[C@]2(C)CC[C@H]1N", "note": "(racemic)", "values": [{"measurement": "IC50", "setting": "[5]", "value": 18.3, "unit": "µM"}, {"measurement": "Activity", "setting": "KKU100", "value": "inactive"}, {"measurement": "Activity", "setting": "KKU-M139", "value": "inactive"}, {"measurement": "Activity", "setting": "KKU-M156", "value": "inactive"}, {"measurement": "Activity", "setting": "KKU-M213", "value": "inactive"}]}
{"smiles": "C/C1=C\\CC(C)(C)[C@H](C#N)CC(=O)[C@H](C)[C@H](C#N)CC1", "note": "(racemic)", "values": [{"measurement": "IC50", "setting": "[5]", "value": 66.5, "unit": "µM"}, {"measurement": "Activity", "setting": "KKU100", "value": "inactive"}, {"measurement": "Activity", "setting": "KKU-M139", "value": "inactive"}, {"measurement": "Activity", "setting": "KKU-M156", "value": "inactive"}, {"measurement": "Activity", "setting": "KKU-M213", "value": "inactive"}]}
{"smiles": "CCCCN[C@@H]1CC/C(C)=C/CC(C)(C)/C=C/C(=O)[C@@H]1C", "note": "(racemic)", "values": [{"measurement": "IC50", "setting": "[4]", "value": 36.6, "unit": "µM"}, {"measurement": "IC50", "setting": "[5]", "value": 41.6, "unit": "µM"}, {"measurement": "Activity", "setting": "KKU100", "value": "inactive"}, {"measurement": "Activity", "setting": "KKU-M139", "value": "inactive"}, {"measurement": "Activity", "setting": "KKU-M156", "value": "inactive"}]}
{"smiles": "CCCCN[C@@H]1CC/C(C)=C/CC(C)(C)/C=C/[C@H](O)[C@@H]1C", "note": "(racemic)", "values": [{"measurement": "IC50", "setting": "[1]", "value": 35.3, "unit": "µM"}, {"measurement": "IC50", "setting": "[2]", "value": 19.6, "unit": "µM"}, {"measurement": "IC50", "setting": "[3]", "value": 26.3, "unit": "µM"}, {"measurement": "IC50", "setting": "[4]", "value": 27.2, "unit": "µM"}, {"measurement": "IC50", "setting": "[5]", "value": 16.1, "unit": "µM"}]}
{"smiles": "CCCCN[C@@H]1CC[C@@]2(C)O[C@H]2CC(C)(C)/C=C/C(=O)[C@@H]1C", "note": "(racemic)", "values": [{"measurement": "IC50", "setting": "[1]", "value": 16.5, "unit": "µM"}, {"measurement": "IC50", "setting": "[3]", "value": 48.2, "unit": "µM"}, {"measurement": "IC50", "setting": "[4]", "value": 37.6, "unit": "µM"}, {"measurement": "IC50", "setting": "[5]", "value": 51, "unit": "µM"}, {"measurement": "Activity", "setting": "KKU-M139", "value": "inactive"}]}
{"smiles": "C/C1=C\\CC(C)(C)/C=C/C(=O)[C@H](C)[C@H](NCc2ccccc2)CC1", "note": "(racemic)", "values": [{"measurement": "Activity", "setting": "KKU100", "value": "inactive"}, {"measurement": "Activity", "setting": "KKU-M139", "value": "inactive"}, {"measurement": "Activity", "setting": "KKU-M156", "value": "inactive"}, {"measurement": "Activity", "setting": "KKU-M213", "value": "inactive"}, {"measurement": "Activity", "setting": "KKU-M214", "value": "inactive"}]}
{"smiles": "C/C1=C\\CC(C)(C)/C=C/C(O)/C(C)=C/CC1", "note": "(racemic)", "values": [{"measurement": "Activity", "setting": "KKU100", "value": "inactive"}, {"measurement": "Activity", "setting": "KKU-M139", "value": "inactive"}, {"measurement": "Activity", "setting": "KKU-M156", "value": "inactive"}, {"measurement": "Activity", "setting": "KKU-M213", "value": "inactive"}, {"measurement": "Activity", "setting": "KKU-M214", "value": "inactive"}]}
{"smiles": "C/C1=C\\CC(C)(C)/C=C/[C@H](O)[C@@]2(C)O[C@H]2CC1", "note": "(racemic)", "values": [{"measurement": "Activity", "setting": "KKU100", "value": "inactive"}, {"measurement": "Activity", "setting": "KKU-M139", "value": "inactive"}, {"measurement": "Activity", "setting": "KKU-M156", "value": "inactive"}, {"measurement": "Activity", "setting": "KKU-M213", "value": "inactive"}, {"measurement": "Activity", "setting": "KKU-M214", "value": "inactive"}]}
{"smiles": "CC(=O)N[C@@H]1CC/C(C)=C/CC(C)(C)/C=C/C(=O)[C@@H]1C", "note": "(racemic)", "values": [{"measurement": "Activity", "setting": "KKU100", "value": "inactive"}, {"measurement": "Activity", "setting": "KKU-M139", "value": "inactive"}, {"measurement": "Activity", "setting": "KKU-M156", "value": "inactive"}, {"measurement": "Activity", "setting": "KKU-M213", "value": "inactive"}, {"measurement": "Activity", "setting": "KKU-M214", "value": "inactive"}]}
{"smiles": "CC(=O)N[C@@H]1CC/C(C)=C/CC(C)(C)/C=C/[C@H](O)[C@@H]1C", "note": "(racemic)", "values": [{"measurement": "Activity", "setting": "KKU100", "value": "inactive"}, {"measurement": "Activity", "setting": "KKU-M139", "value": "inactive"}, {"measurement": "Activity", "setting": "KKU-M156", "value": "inactive"}, {"measurement": "Activity", "setting": "KKU-M213", "value": "inactive"}, {"measurement": "Activity", "setting": "KKU-M214", "value": "inactive"}]}
{"smiles": "CC(=O)N[C@@H]1CC[C@@]2(C)O[C@H]2CC(C)(C)/C=C/C(=O)[C@@H]1C", "note": "(racemic)", "values": [{"measurement": "Activity", "setting": "KKU100", "value": "inactive"}, {"measurement": "Activity", "setting": "KKU-M139", "value": "inactive"}, {"measurement": "Activity", "setting": "KKU-M156", "value": "inactive"}, {"measurement": "Activity", "setting": "KKU-M213", "value": "inactive"}, {"measurement": "Activity", "setting": "KKU-M214", "value": "inactive"}]}
{"smiles": "CC(=O)OC1/C=C/C(C)(C)C/C=C(\\C)CC/C=C/1C", "note": "(racemic)", "values": [{"measurement": "Activity", "setting": "KKU100", "value": "inactive"}, {"measurement": "Activity", "setting": "KKU-M139", "value": "inactive"}, {"measurement": "Activity", "setting": "KKU-M156", "value": "inactive"}, {"measurement": "Activity", "setting": "KKU-M213", "value": "inactive"}, {"measurement": "Activity", "setting": "KKU-M214", "value": "inactive"}]}
{"smiles": "C[C@H]1C(=O)/C=C/C(C)(C)C[C@@H]2O[C@]2(C)CC[C@H]1NCc1ccccc1", "note": "(racemic)", "values": [{"measurement": "Activity", "setting": "KKU100", "value": "inactive"}, {"measurement": "Activity", "setting": "KKU-M139", "value": "inactive"}, {"measurement": "Activity", "setting": "KKU-M156", "value": "inactive"}, {"measurement": "Activity", "setting": "KKU-M213", "value": "inactive"}, {"measurement": "Activity", "setting": "KKU-M214", "value": "inactive"}]}
{"smiles": "Cc1c2ccncc2c(C)c2c1[nH]c1ccccc12", "note": "[ELLIPTECINE]", "values": [{"measurement": "IC50", "setting": "[1]", "value": 25.2, "unit": "µM"}, {"measurement": "IC50", "setting": "[2]", "value": 4.5, "unit": "µM"}, {"measurement": "IC50", "setting": "[3]", "value": 9.34, "unit": "µM"}, {"measurement": "IC50", "setting": "[4]", "value": 1.62, "unit": "µM"}, {"measurement": "IC50", "setting": "[5]", "value": 1.01, "unit": "µM"}]}
